In PubChem BioAssay AID504383 (The Scripps Research Institute Molecular Screening Center, 2011):
In all, about 2,500 compounds went through this assay and about 1,200 (48%) were called active.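 How the source made its calls: active means mean activation above the low control average plus 3 SD, as set in the primary screen (cut at about 12% in these data); inactive means the rest.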 So high a share suggests a set chosen from earlier hits. The list shows a part of the results.

The molecules below were run against Troponin I, cardiac muscle (Homo sapiens) + Troponin T, cardiac muscle (Homo sapiens) + Troponin C, slow skeletal and cardiac muscles (Homo sapiens) (UniProt P19429+P45379+P63316) (assay: cardiac RTF calcium sensitivity activators, confirmation, biochemical, IANBD-TnC fluorescence, triplicate (AID 504383;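 further: 0% = DMSO at 0.472 mM calcium and 100% = DMSO at 2.9 mM calcium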)). Conditions: IANBD-labeled cardiac RTF, Ca2+ sensitivity fluorescence; at 7.2 µM; hits give high values; scaled from EC20 to saturating calcium; tested at EC20 calcium, 0.472 mM.
Method in brief: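 Assay system: labelled regulated thin filaments / Timing: 15 min at 25 °C / Detection: fluorescence intensity of labelled filaments / Measure: fluorescence gain scaled between EC20 and EC100 calcium controls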
`CN(C)c1ccc(NC2=C([N+](=O)[O-])CS(=O)(=O)C2)cc1` was tested, and the activation was 12.2% (active).
`Cc1nc([N+](=O)[O-])c(Br)n1CC(=O)c1ccc2ccccc2c1` was tested, and the activation was 10.5% (inactive).
With `CC1=CC2=NC(=O)/C(=C\c3ccc(-c4cccc(Cl)c4)o3)C(=N)N2O1` the activation was 101% (active).
For `COC(=O)c1c(NC(=O)c2ccnn2C)sc(C)c1C`, the activation was 5.98% (inactive).
For `O=C1N/C(=C\c2ccsc2)C(=O)N1Cc1ccc(F)cc1`, the activation was 4.06% (inactive).
For `O=C(OCCN1CCCCC1)c1ccccc1Br`, the activation was 3.85% (inactive).
In the case of `Cc1ccc(NC(=O)CSc2nnc(-c3cccnc3)s2)cc1`, the activation is reported as 678% (active).
`C=CCOc1ccc(C2C(C(=O)c3cccs3)=C(O)C(=O)N2c2nnc(C)s2)cc1` (stereo not drawn) was tested, and the activation was 15.5% (active).
`C[C@H]1CN([C@@H](C)CO)C(=O)c2cccc(NC(=O)c3nc4ccccc4s3)c2O[C@H]1CN(C)C(=O)Nc1ccc(F)cc1` was tested, and the activation was 12.9% (active).
For `CC(CCc1ccc(O)cc1)NCCC(c1ccccc1)c1ccccc1` (stereo not drawn), the activation was 48.6% (active).
`COc1cc(OC)c(-c2c3cc(O)c(=O)cc-3oc3cc(O)c(O)cc23)cc1OC` was tested, and the activation was 19.3% (active).
`Nc1nc(SCc2cccc(Br)c2)n[nH]1` was tested, and the activation was 9.18% (inactive).
For `CC(C)(CN1CCc2ccccc2C1)NS(=O)(=O)c1ccc(Cl)cc1`, the activation was 2.24% (inactive).
For `Cc1c(O)c2c3c(cccc3c1O)C(=O)N(c1ccccc1)C2=O`, the activation was 67.4% (active).
`CCCc1cc(=O)oc2c3c(cc(OCC(=O)N[C@@H](CSC)C(=O)O)c12)OC(C)(C)CC3` was tested, and the activation was 42% (active).
`CC(C)/C=C1\CC/C(=C\c2ccc(N(C)C)cc2)C1=O` was tested, and the activation was 5.2% (inactive).
For `Cn1c(NC(=O)C[n+]2cc(-c3ccc(Cl)cc3)n3c2CCC3)cc(=O)n(C)c1=O`, the activation was 5.8% (inactive).
`CCn1c(Cc2ccccc2)nnc1SCC(=O)OC(C)C` was tested, and the activation was 11.8% (active).
With `COC(=O)Cn1cc(/C=C/c2cc[n+](C)cc2)c2ccccc21` the activation was 16.8% (active).
With `CCN(CC)c1ccc(/C=C2\C(=N)N3N=C(CC(=O)N4CCOCC4)SC3=NC2=O)cc1` the activation was 16.5% (active).
For `O=C(NCCc1ccccc1)c1ccc(Cl)nc1`, the activation was 16.1% (active).
In the case of `CCN(CC)c1ccc2cc(-c3nnc(-c4ccccc4)o3)c(=O)oc2c1`, the activation is reported as 232% (active).
In the case of `CC(C)NC(=O)/C(C#N)=C\c1ccc(N(C)C)o1`, the activation is reported as 215% (active).
In the case of `CC(C(=O)N1CCc2ccccc2C1)N1C(=O)c2ccccc2C1=O` (stereo not drawn), the activation is reported as 2.65% (inactive).
With `O=C(c1ccccc1)N1CCN(C(=O)c2ccccc2)CC1` the activation was 4.62% (inactive).
With `Nc1ccc(S(N)(=O)=O)cc1N` the activation was 600% (active).
With `O=C(O)C(c1ccccc1)N1C(=O)/C(=C\c2ccc(-c3ccc(Br)cc3)o2)SC1=S` (stereo not drawn) the activation was 186% (active).
In the case of `C=C(C)c1sc(-c2ccc(Cl)cc2)nc1C`, the activation is reported as 1.76% (inactive).
With `CC1=C(C(=O)OCCCCCl)C(c2cc3c(cc2Br)OCO3)NC(=O)N1` (stereo not drawn) the activation was 7.44% (inactive).
`CC(=O)c1ccc2noc(-c3ccc(C)cc3)c2c1` was tested, and the activation was 6.52% (inactive).
In the case of `O=C(O)c1ncc(-c2ccccc2)cn1`, the activation is reported as 128% (active).
In the case of `O=C(O)c1ccccc1/C=N/NC(=S)NC1CCCCC1`, the activation is reported as 5.68% (inactive).
For `CC1=CN2C(=N)/C(=C/c3ccc([N+](=O)[O-])o3)C(=O)N=C2S1`, the activation was 14.5% (active).
With `CCN1C(=O)c2cccc3c(NC(=O)c4ccc5c(c4)OCCO5)ccc1c23` the activation was 1730% (active).
`COc1cc2c(cc1OC)CN(Cc1cc(=O)oc3cc(C)c(C)cc13)CC2` was tested, and the activation was -0.4% (inactive).
In the case of `O=C(CSC1=NS(=O)(=O)c2ccccc2N1)N1CCCCC1`, the activation is reported as 68.3% (active).
`CCN(CC)CCCNc1ccc2ncn3c4ccc(O)cc4c(=O)c1c23` was tested, and the activation was -1.43% (inactive).
For `Cc1ccc(-c2noc(-c3c(C)noc3C)n2)cc1`, the activation was 9.16% (inactive).
In the case of `S=C(NC1CC1)NC1CCCc2ccccc21` (stereo not drawn), the activation is reported as 7.09% (inactive).
In the case of `Cc1cc(Cn2nc(C(=O)NCC3CC3)cc2-c2ccccc2)on1`, the activation is reported as 6.6% (inactive).
`CN1CCc2c(sc3c2C(=O)NC(c2ccco2)N3)C1` (stereo not drawn) was tested, and the activation was 1.53% (inactive).
`C=CCn1c(C)c(C(C)=O)c(N2CCN(c3ccccc3)CC2)nc1=S` was tested, and the activation was 74.9% (active).
`O=C1CC(/C=C/c2ccco2)=Nc2ccccc2N1` was tested, and the activation was 7.68% (inactive).
With `Cc1ccc(-n2nnnc2C(=Cc2ccc(N(C)C)cc2)c2nnnn2-c2ccc(C)cc2)cc1` the activation was 14.4% (active).
For `CCn1c(O)c(/C=N/N=C/c2ccc(OC)cc2)c2cc(C3=NNC(=O)CC3)ccc21`, the activation was 20.9% (active).
`COc1cc(/C=C2/C(=O)NN(c3cccc(F)c3)C2=O)ccc1OC(=O)c1ccco1` was tested, and the activation was 3.13% (inactive).
`Cc1nccc(-c2cccc(N/N=C(\C#N)C(=O)c3ccccc3)c2)n1` was tested, and the activation was 6.06% (inactive).
For `Cc1ccc(C(C)NC(=O)c2cccs2)cc1C` (stereo not drawn), the activation was 480% (active).
For `O=C1NC(=S)/C(=C\c2ccc(-c3ccccc3Cl)o2)S1`, the activation was 14.2% (active).
`N=c1c2c(ncn1Cc1ccco1)Oc1cc(O)ccc1C2c1ccccc1` (stereo not drawn) was tested, and the activation was 127% (active).
For `Cc1ncoc1C(=O)N1CCc2c([nH]c3ccccc23)C1C(C)(C)C` (stereo not drawn), the activation was 2.53% (inactive).
`C=CCNC(=S)N(CC=C)C1CCS(=O)(=O)C1` (stereo not drawn) was tested, and the activation was 6.54% (inactive).
For `COc1ccccc1NS(=O)(=O)c1cc([N+](=O)[O-])ccc1N/N=C/c1c(C)[nH]c2ccccc12`, the activation was 27.9% (active).
For `CN1CCCC(OC(=O)c2ccccc2Br)C1` (stereo not drawn), the activation was 67% (active).
`COc1ccc(N(C)S(=O)(=O)c2ccc(Cl)c(C(=O)NCCc3ccc(Cl)cc3)c2)cc1` was tested, and the activation was 89% (active).
In the case of `N#C/C(=C\c1ccccn1)c1nc2ccccc2s1`, the activation is reported as 14.5% (active).
For `CC(Sc1nc2ncc(Cl)cc2[nH]1)C(=O)Nc1ccc(C(N)=O)cc1` (stereo not drawn), the activation was 1.26% (inactive).
`CC1(C)C2CCC(C2)C1(C)N=C1OC(CCl)CS1` (stereo not drawn) was tested, and the activation was 3.58% (inactive).
With `COc1cc(/C=C2\Oc3cc(O)ccc3C2=O)ccc1O` the activation was -0.13% (inactive).
For `CN(Cc1ccccc1)C(=O)c1ccc(NC(=O)Cc2ccc(NC(=O)C3CCCN(S(=O)(=O)c4cccc([N+](=O)[O-])c4)C3)cc2)cc1` (stereo not drawn), the activation was 6.95% (inactive).
With `CCC1Oc2ccc(C)cc2N(CC(=O)NCc2cccs2)C1=O` (stereo not drawn) the activation was -5.95% (inactive).
`CC1(C)CC2CC(C)(CN2CC(=O)C(C#N)c2ccccc2)C1` (stereo not drawn) was tested, and the activation was 7.07% (inactive).
`COc1cccc(/C=C/C(=C2\C(=O)N(c3ccccc3)N=C2C)c2ccc(Br)cc2)c1OC` was tested, and the activation was 4.48% (inactive).
